We go through 5 compounds from PubChem BioAssay AID2805 (Sanford-Burnham Center for Chemical Genomics, 2010).

About 780 (0.24%) of roughly 330,000 compounds were called active.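 The calls were made as follows: active = activation factor of at least 2 at 20 µM; inactive = the rest.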 This excerpt belongs to a sample that is enriched for actives.

This test relates to intestinal alkaline phosphatase [Mus musculus]. The test is described as follows: activators of mouse IAP, primary screen, biochemical, luminescence, uHTS (AID 2805). Particulars: muIAP, CDP-Star luminescence, 30 min, at 10 µM, active compounds read high. Summed up:
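System: mouse IAP enzyme. Reagent: CDP-Star chemiluminescent phosphatase substrate. Benchmarks: DMSO wells, no-enzyme wells. Times: 30 min enzyme-substrate-compound incubation at room temperature. Detection: luminescence from enzymatic CDP-Star hydrolysis. Doses: test compounds delivered from DMSO solution.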
Consider `Cc1cc(C)cc(NC(=S)NC2CC3CCCC(C2)N3Cc2cccs2)c1` (stereo not given), for which the activation factor is 5.54 (active).

Take `O=C1NC(=O)C(C/C=C/c2ccccc2)C(=O)N1`: the activation factor is 0.991 (inactive).

For `N#CC1=C(N)Oc2c(c(=O)oc3ccccc23)C1c1ccccc1OC(=O)c1cccs1` (stereo not given), the activation factor is 0.989 (inactive).

For the compound `C=CCn1c(O)c(/C=N/N2CCOCC2)c(=O)[nH]c1=S`, the activation factor was 1.03 (inactive).

Regarding `O=C1C2(Cl)C3(Cl)C4(Cl)C(Cl)(Cl)C5(Cl)C3(Cl)C1(Cl)C5(Cl)C24Cl` (stereo not given), the activation factor is 0.917 [1 = vehicle-only enzyme signal, 0 = enzyme-free wells] (inactive).
